Measurements reported in ChEMBL document CHEMBL4359830, “Discovery and structure-activity relationship of novel diphenylthiazole derivatives as BTK inhibitor with potent activity against B cell lymphoma cell lines” (Eur J Med Chem, 2019).
Each block holds one compound with its values, some of them ahead of it.

What was measured:
[1] = system: Ramos; experiment: Antiproliferative activity against human Ramos cells at 40 uM measured after 72 hrs by CCK-8 assay relative to control; type: functional
In short: (§1)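 Ramos or Raji cells in RPMI-1640 with 10% FBS and 1% penicillin-streptomycin at 37 °C, 5% CO2. Seeded at 2000–3000 cells/well one day before compound addition. Exposure 72 h, then CCK-8 with absorbance at 450 nm. […] Single-point inhibition at 40 µM reported as mean ± standard deviation.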

[2] = system: Raji; experiment: Induction of apoptosis in human Raji cells assessed as necrotic cells at 5 uM measured after 15 mins by Annexin-V-APC staining-based flow cytometric analysis (reference value: 1.87 %); type: functional
[3] = system: Ramos; experiment: Cell cycle arrest in human Ramos cells assessed as accumulation at G2/M phase at 1 uM measured after 48 hrs by propidium iodide/RNase staining based flow cytometric analysis (reference value: 5.98 %); type: functional
[4] = system: Raji; experiment: Cell cycle arrest in human Raji cells assessed as accumulation at G0/G1 phase at 1 uM measured after 48 hrs by propidium iodide/RNase staining based flow cytometric analysis (reference value: 48.68 %); type: functional
[5] = system: Ramos; experiment: Induction of apoptosis in human Ramos cells assessed as necrotic cells at 5 uM measured after 15 mins by Annexin-V-APC staining-based flow cytometric analysis (reference value: 1.50 %); type: functional
[6] = system: Ramos; experiment: Induction of apoptosis in human Ramos cells assessed as viable cells at 5 uM measured after 15 mins by Annexin-V-APC staining-based flow cytometric analysis (reference value: 96.5 %); type: functional
[7] = system: Ramos; experiment: Antiproliferative activity against human Ramos cells measured after 72 hrs by CCK-8 assay; type: functional, cell-based; in short: as §1
[8] = system: Raji; experiment: Induction of apoptosis in human Raji cells assessed as late apoptotic cells at 5 uM measured after 15 mins by Annexin-V-APC staining-based flow cytometric analysis (reference value: 0.57 %); type: functional
[9] = system: Raji; experiment: Antiproliferative activity against human Raji cells at 40 uM measured after 72 hrs by CCK-8 assay relative to control; type: functional; in short: as §1
[10] = system: Raji; experiment: Cell cycle arrest in human Raji cells assessed as accumulation at G2/M phase at 1 uM measured after 48 hrs by propidium iodide/RNase staining based flow cytometric analysis (reference value: 18.14 %); type: functional
[11] = system: Ramos; experiment: Cell cycle arrest in human Ramos cells assessed as accumulation at G0/G1 phase at 1 uM measured after 48 hrs by propidium iodide/RNase staining based flow cytometric analysis (reference value: 37.66 %); type: functional
[12] = system: Ramos; experiment: Induction of apoptosis in human Ramos cells assessed as late apoptotic cells at 5 uM measured after 15 mins by Annexin-V-APC staining-based flow cytometric analysis (reference value: 1.85 %); type: functional
[13] = system: Raji; experiment: Induction of apoptosis in human Raji cells assessed as early apoptotic cells at 5 uM measured after 15 mins by Annexin-V-APC staining-based flow cytometric analysis (reference value: 0.021 %); type: functional
[14] = system: Ramos; experiment: Induction of apoptosis in human Ramos cells assessed as early apoptotic cells at 5 uM measured after 15 mins by Annexin-V-APC staining-based flow cytometric analysis (reference value: 0.14 %); type: functional
[15] = system: Raji; experiment: Antiproliferative activity against human Raji cells measured after 72 hrs by CCK-8 assay; type: functional, cell-based; in short: as §1
[16] = system: Ramos; experiment: Cell cycle arrest in human Ramos cells assessed as accumulation at S phase at 1 uM measured after 48 hrs by propidium iodide/RNase staining based flow cytometric analysis (reference value: 56.35 %); type: functional
[17] = system: Raji; experiment: Cell cycle arrest in human Raji cells assessed as accumulation at S phase at 1 uM measured after 48 hrs by propidium iodide/RNase staining based flow cytometric analysis (reference value: 33.18 %); type: functional
[18] = system: Raji; experiment: Induction of apoptosis in human Raji cells assessed as viable cells at 5 uM measured after 15 mins by Annexin-V-APC staining-based flow cytometric analysis (reference value: 97.5 %); type: functional
[19] = target: Tyrosine-protein kinase BTK (Homo sapiens, UniProt Q06187); experiment: Inhibition of human recombinant full length N-terminal His tagged BTK expressed in baculovirus infected Sf9 cells using poly (Glu,Tyr) 4:1 as substrate measured after 60 mins in presence of ATP by ADP-Glo kinase assay
[20] = system: Raji; experiment: Potency index, ratio of ibrutinib IC50 to compound IC50 for antiproliferative activity against human Raji cells; type: functional

Chain of Tyrosine-protein kinase BTK (Q06187 whole entry): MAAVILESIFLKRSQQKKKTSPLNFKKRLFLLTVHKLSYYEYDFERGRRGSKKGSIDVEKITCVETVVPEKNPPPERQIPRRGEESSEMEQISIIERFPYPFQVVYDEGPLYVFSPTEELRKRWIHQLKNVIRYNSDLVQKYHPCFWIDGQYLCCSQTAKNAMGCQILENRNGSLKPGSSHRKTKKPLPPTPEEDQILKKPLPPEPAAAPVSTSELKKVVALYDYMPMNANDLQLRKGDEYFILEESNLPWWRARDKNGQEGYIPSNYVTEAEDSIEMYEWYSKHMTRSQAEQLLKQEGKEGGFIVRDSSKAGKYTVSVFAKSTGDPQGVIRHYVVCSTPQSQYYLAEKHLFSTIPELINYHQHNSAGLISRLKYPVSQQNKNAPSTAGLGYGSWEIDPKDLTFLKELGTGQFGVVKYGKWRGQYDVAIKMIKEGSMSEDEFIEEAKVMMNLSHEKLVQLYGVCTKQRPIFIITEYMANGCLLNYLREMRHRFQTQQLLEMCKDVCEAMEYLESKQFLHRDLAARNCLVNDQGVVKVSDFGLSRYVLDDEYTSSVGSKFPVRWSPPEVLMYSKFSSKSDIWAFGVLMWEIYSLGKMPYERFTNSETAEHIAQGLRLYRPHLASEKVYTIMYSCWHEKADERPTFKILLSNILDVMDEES

Structure (SMILES): C=CC(=O)N1CCC[C@@H](n2nc(-c3ccc(Oc4ccccc4)cc3)c3c(N)ncnc32)C1 [IBRUTINIB]
- inhibition (INH) [1]: 81.2%
- Activity [2]: 4.01%
- Activity [3]: 2.81%
- Activity [4]: 70.42%
- Activity [5]: 4.92%
- Activity [6]: 89.1%
- IC50 [7]: 14.7 µM
- Activity [8]: 1.14%
- inhibition (INH) [9]: 76.23%
- Activity [10]: 14.92%
- Activity [11]: 68.45%
- Activity [12]: 5.88%
- Activity [13]: 0.01%
- Activity [14]: 0.13%
- IC50 [15]: 16 µM
- Activity [16]: 28.73%
- Activity [17]: 14.66%
- Activity [18]: 94.8%

- IC50 [7]: 3.51 µM
- IC50 [19]: 1.12 µM
- IC50 [15]: 1.2 µM
Structure (SMILES): O=C(Nc1cccc(-c2nc(Nc3ccc(N4CCOCC4)cc3)c(C(=O)O)s2)c1)c1ccc(F)cc1
- inhibition at 40 µM ([1]; Homo sapiens, Ramos, 72 h): 90.5%
- inhibition at 40 µM ([9]; Homo sapiens, Raji, 72 h): 96.4%
- Ratio IC50 [20]: 13
